Measured values as given in ChEMBL document CHEMBL3758157, “Design, synthesis, and evaluation of potent Wnt signaling inhibitors featuring a fused 3-ring system” (Eur J Med Chem, 2016).
≈ marks a conversion by molar mass, not a printed value. Calls of active or inactive are those of the source. The rule behind the calls is not given here.

Assays:
[1] = Inhibition of Wnt signaling (unknown origin) expressed in mouse L Wnt3A cells co-cultured with HEK293 cells after 48 hrs by Super-top flash reporter gene assay; type: cell-based; settings: Homo sapiens, HEK293, 48 h
How it was run: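 Mouse L Wnt3A cells and HEK293 Super-Top Flash TCF-luciferase stable cells mixed 1:1, 12,000 cells/well, grown 24 h, then compound in DMSO diluted in DMEM added. After 48 h at 37°C, Bright-Glo luminescence read; IC50 from signal inhibition, geometric mean of at least two runs ± SEM; LGK974 standard in each run.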

[2] = Cytotoxicity against mouse NIH/3T3 cells by GRE-Luciferase reporter gene assay; type: cell-based; settings: nih3t3
How it was run: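 NIH3T3 cells carrying GRE-luciferase reporter stimulated with 10 nM SAG as Hh pathway agonist, used as counter-screen for nonspecific cytotoxicity.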

[3] = Thermodynamic solubility of the compound in FaSSIF at 4 mg/ml at pH 6.5 after overnight incubation by LC-MS/MS analysis; type: physicochemical; settings: read-out: Therm_solubility
How it was run: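 4 mg/mL suspension in FaSSIF (pH 6.5) shaken 1 h, then equilibrated overnight at room temperature; supernatant after centrifugation quantified by LC-MS/MS.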

[4] = Chemical stability in simulated gastric fluid assessed as compound remaining at 200 uM at 40 degC after 24 hrs by HPLC technique; type: physicochemical; settings: read-out: Stability
How it was run: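 Compound at 200 µM in simulated gastric fluid (3.8 mL conc. HCl diluted to 1000 mL water), held at 40°C for 24 h; percent remaining reported.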

Rattus norvegicus = assay: AUC (0 to 24 hrs) in Sprague-Dawley rat plasma at 2 mg/kg, iv by LC-MS/MS analysis; type: ADME, organism-based; set-up: dose 2 mg/kg, time < 24 hr, route intravenous; settings: in vivo
How it was run: (§1)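 Male Sprague-Dawley rats (200-250 g), fasted 12 h before dosing, food returned ~4 h post-dose. Solution at 1 mg/mL in NMP/Tween80/PEG400/water (10/1/50/39) given by tail vein at 2 mL/kg or oral gavage at 10 mL/kg. Plasma from timed blood samples precipitated with cold acetonitrile plus internal standard, measured by LC-MS/MS; noncompartmental PK parameters.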

[5] = Half life in Sprague-Dawley rat at 2 mg/kg, iv by LC-MS/MS analysis; type: ADME, organism-based; settings: in vivo; how it was run: as §1
[6] = Tmax in Sprague-Dawley rat plasma at 10 mg/kg, po by LC-MS/MS analysis; type: ADME, organism-based; how it was run: as §1
[7] = Half life in Sprague-Dawley rat at 10 mg/kg, po by LC-MS/MS analysis; type: ADME, organism-based; settings: in vivo; how it was run: as §1
[8] = AUC (0 to 24 hrs) in Sprague-Dawley rat plasma at 10 mg/kg, po by LC-MS/MS analysis; type: ADME, organism-based; set-up: dose 10 mg/kg, time < 24 hr, route oral; how it was run: as §1
[9] = Half life in mouse liver microsomes at 1 uM preincubated for 10 mins followed by NADPH addition measured for 30 to 60 mins by LC-MS/MS analysis; type: ADME
How it was run: (§2)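 Liver microsomes (mouse or human, 0.2 mg/mL) with 1 µM substrate in 100 mM phosphate pH 7.4, preincubated 10 min, then started with 1 mM NADPH. Sampled at 0, 30, 60 min, quenched in cold acetonitrile with internal standard, LC-MS/MS. t1/2 from ln % remaining slope; scaled with 20 mg protein/g liver, liver 87.5 (mouse) or 25.7 (human) g/kg.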

[10] = Intrinsic clearance in human liver microsomes at 1 uM preincubated for 10 mins followed by NADPH addition measured for 30 to 60 mins by LC-MS/MS analysis; type: ADME; settings: read-out: CLH; how it was run: as §2
[11] = Cmax in Sprague-Dawley rat plasma at 2 mg/kg, iv by LC-MS/MS analysis; type: ADME, organism-based; set-up: dose 2 mg/kg, route intravenous; how it was run: as §1
[12] = Stability in rat plasma assessed as compound remaining at 1 uM after 8 hrs by LC-MS/MS analysis; type: ADME, cell-free; settings: read-out: Stability
How it was run: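 Compound at 1 µM incubated in blank rat plasma for 8 h, deproteinized with acetonitrile plus internal standard, centrifuged, supernatant measured by LC-MS/MS; percent remaining.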

[13] = target: T1, Protein-serine O-palmitoleoyltransferase porcupine (Homo sapiens) (UniProt Q9H237); assay: Inhibition of porcupine (unknown origin) in HEK293T cells transfected with pLibin-WNT3A plasmid assessed as reduction in Wnt3A secretion into cell culture medium at 0.1 uM after 48 hrs by Western blot technique; type: cell-based; settings: HEK-293T
T1 sequence (whole entry): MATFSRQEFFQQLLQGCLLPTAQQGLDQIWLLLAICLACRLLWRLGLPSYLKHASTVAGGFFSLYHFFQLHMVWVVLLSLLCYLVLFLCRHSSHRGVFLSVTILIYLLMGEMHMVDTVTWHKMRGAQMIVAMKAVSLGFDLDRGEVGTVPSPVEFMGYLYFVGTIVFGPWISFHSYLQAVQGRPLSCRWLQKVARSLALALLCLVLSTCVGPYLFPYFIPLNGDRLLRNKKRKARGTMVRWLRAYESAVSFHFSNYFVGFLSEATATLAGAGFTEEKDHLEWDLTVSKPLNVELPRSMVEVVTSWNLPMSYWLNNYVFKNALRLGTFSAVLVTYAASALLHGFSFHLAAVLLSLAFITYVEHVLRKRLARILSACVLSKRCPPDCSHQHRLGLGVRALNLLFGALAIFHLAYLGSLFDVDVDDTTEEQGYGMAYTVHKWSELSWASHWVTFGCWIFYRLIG
How it was run: (§3)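 HEK293T cells in 6-well plates at 60% confluence, transfected with 1 µg pLibin-WNT3A plasmid or vehicle and treated at the same time with 0.1 µM compound. After 48 h, culture supernatant and cell lysate (40-50 µg protein) separated by SDS-PAGE, blotted to PVDF and probed for Wnt3A.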

[14] = Effect on Wnt3A level in HEK293T cells transfected with pLibin-WNT3A plasmid at 0.1 uM after 48 hrs by Western blot technique; type: cell-based; settings: human, hek-293t; how it was run: as §3
[15] = Oral bioavailability in Sprague-Dawley rat at 10 mg/kg by LC-MS/MS analysis; type: ADME, organism-based; settings: in vivo; how it was run: as §1
[16] = Intrinsic clearance in mouse liver microsomes at 1 uM preincubated for 10 mins followed by NADPH addition measured for 30 to 60 mins by LC-MS/MS analysis; type: ADME; settings: read-out: CLH; how it was run: as §2
[17] = Half life in human liver microsomes at 1 uM preincubated for 10 mins followed by NADPH addition measured for 30 to 60 mins by LC-MS/MS analysis; type: ADME; how it was run: as §2
[18] = Volume of distribution at steady state in Sprague-Dawley rat at 2 mg/kg, iv by LC-MS/MS analysis; type: ADME, organism-based; settings: in vivo, read-out: Vdss; how it was run: as §1
[19] = Cmax in Sprague-Dawley rat plasma at 10 mg/kg, po by LC-MS/MS analysis; type: ADME, organism-based; set-up: dose 10 mg/kg, route oral; how it was run: as §1
Wnt3A = assay: Potency index, ratio of LGK974 IC50 to compound IC50 for Wnt signaling (unknown origin) expressed in mouse L Wnt3A cells co-cultured with HEK293; type: cell-based; settings: Homo sapiens

| SMILES | IC50 [1] [nM] | Activity [2] | further results |
| --- | --- | --- | --- |
| Cc1cc(-c2ncc(CC(=O)Nc3ccc4c(c3)[nH]c3ccccc34)cc2C)ccn1 | 2.6 | Non-toxic |  |
| Cc1cc(-c2ccc(CC(=O)Nc3ccc4c(c3)oc3ccccc34)cc2)ccn1 | 9 | Non-toxic |  |
| O=C(Cc1ccc2c(c1)Cc1ccccc1-2)Nc1ccc(-c2cnccn2)cn1 | 454 | Non-toxic |  |
| Cc1cc(-c2ncc(CC(=O)Nc3ccc(-c4cnccn4)cn3)cc2C)ccn1 [WNT-974] | 0.9 |  | inhibition [13]: Active; Activity [14]: Non-toxic |
| Cc1cc(-c2ccc(CC(=O)Nc3ccc4c5ccccc5n(C)c4c3)cc2)ccn1 | 191 | Non-toxic |  |
| Cc1cc(-c2ncc(CC(=O)Nc3ccc4c(c3)Cc3ccccc3-4)cc2C)ccn1 | 2.5 | Non-toxic |  |
| Cc1cc(-c2ncc(CC(=O)Nc3ccc4c(c3)C(F)(F)c3ccccc3-4)cc2C)ccn1 | 2.7 | Non-toxic |  |
| Cc1cc(-c2ncc(CC(=O)Nc3ccc4c5ccccc5n(C)c4c3)cc2C)ccn1 | 49 | Non-toxic |  |

Second part, led by results:

| IC50 [1] [nM] | SMILES | Activity [2] | further results |
| --- | --- | --- | --- |
| 1.4 | Cc1cc(-c2ccc(CC(=O)Nc3ccc4c(c3)Cc3ccccc3-4)cc2)ccn1 | Non-toxic |  |
| 2.3 | Cc1cc(-c2ccc(CC(=O)Nc3ccc4c(c3)[nH]c3ccccc34)cc2)ccn1 | Non-toxic | solubility thermodynamic [3]: 2 µg/mL (≈ 5.11 µM); remaining at 24 h, 200 µM [4]: 100%; AUC (Rattus norvegicus): 7442 ng·h/mL; half-life [5]: 2.5 h; Tmax [6]: 1 h; half-life [7]: 3.1 h; AUC(0-t) at 24 h [8]: 11300 ng·h/mL; half-life at 1 µM [9]: 1.52 h; CLint scaled at 1 µM [10]: 41 mL/min/kg; Cmax [11]: 1950 ng/mL; remaining at 8 h, 1 µM [12]: 100%; inhibition [13]: Active; Activity [14]: Non-toxic; bioavailability [15]: 30%; CLint scaled at 1 µM [16]: 67 mL/min/kg; half-life at 1 µM [17]: 0.717 h; Vd [18]: 2.7 L/kg; Cmax [19]: 2880 ng/mL |
| 136 | O=C(Cc1ccc2c(c1)oc1ccccc12)Nc1ccc(-c2cnccn2)cn1 | Non-toxic |  |
| 231 | O=C(Cc1ccc2c(c1)Cc1ccccc1-2)Nc1ccc(-c2cccnc2)cc1 | Non-toxic |  |
| 3.5 | Cc1cc(-c2ccc(CC(=O)Nc3ccc4c(c3)C(F)(F)c3ccccc3-4)cc2)ccn1 | Non-toxic |  |
| 2.8 | Cc1cc(-c2ncc(CC(=O)Nc3ccc4c(c3)C(=O)c3ccccc3-4)cc2C)ccn1 | Non-toxic |  |
| 544 | O=C(Cc1ccc2c(c1)oc1ccccc12)Nc1ccc(-c2cccnc2)cc1 | Non-toxic |  |
| 13 | Cc1cc(-c2ncc(CC(=O)Nc3ccc4c(c3)oc3ccccc34)cc2C)ccn1 | Non-toxic |  |
| > 1000 | O=C(Cc1ccc2c(c1)C(=O)c1ccccc1-2)Nc1ccc(-c2cccnc2)cc1 | Non-toxic |  |
| > 1000 | O=C(Cc1ccc2c(c1)C(=O)c1ccccc1-2)Nc1ccc(-c2cnccn2)cn1 | Non-toxic |  |
| 0.45 | Cc1cc(-c2ccc(CC(=O)Nc3ccc4c(c3)C(=O)c3ccccc3-4)cc2)ccn1 | Non-toxic | solubility thermodynamic [3]: < 1 µg/mL; remaining at 24 h, 200 µM [4]: 99%; half-life at 1 µM [9]: 0.2 h; CLint scaled at 1 µM [10]: 149 mL/min/kg; remaining at 8 h, 1 µM [12]: 100%; inhibition [13]: Active; Activity [14]: Non-toxic; Ratio IC50 (Wnt3A): 2; CLint scaled at 1 µM [16]: 508 mL/min/kg; half-life at 1 µM [17]: 0.2 h |
